Compound activity: PubChem, several laboratories
KCNQ1 block – blocks the human KCNQ1 potassium channel. B-score at 10 µM. hit rate 1.3% among 310,000. CHO-K1 KCNQ1, FluxOR thallium flux fluorescence; hits give high values. P51787;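 active = compounds whose thallium flux B-score, printed positive for inhibition, exceeds three library SD while starting fluorescence stays within three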;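 note: channel opened by potassium depolarization with thallium stimulus after 20 min compound exposure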
KCNK3 inh – human KCNK3 channel inhibition, primary screen; O14649; CHO-KCNK3 thallium flux, FluxOR fluorescence; hits give low values; B-score at 10 µM; hit rate 0.84% among 340,000; AID 602410;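 active = B-score under library mean minus 4 SD, starting fluorescence ratio at most library mean plus 5 SD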;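 note: more negative B-score means stronger inhibition of thallium flux through KCNK3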
Target sequence (O14649 whole entry, looked up): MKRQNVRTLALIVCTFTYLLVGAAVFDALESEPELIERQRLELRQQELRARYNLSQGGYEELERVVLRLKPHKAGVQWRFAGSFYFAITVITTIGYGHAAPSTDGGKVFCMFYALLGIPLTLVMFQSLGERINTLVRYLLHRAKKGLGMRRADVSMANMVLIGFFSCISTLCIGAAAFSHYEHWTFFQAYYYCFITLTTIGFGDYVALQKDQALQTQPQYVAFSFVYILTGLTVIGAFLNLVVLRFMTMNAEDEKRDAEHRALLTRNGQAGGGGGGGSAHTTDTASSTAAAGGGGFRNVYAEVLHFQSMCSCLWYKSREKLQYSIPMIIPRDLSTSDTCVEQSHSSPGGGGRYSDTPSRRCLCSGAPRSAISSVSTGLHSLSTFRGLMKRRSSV
KCC2 mod – KCC2 (human) Cl- transport modulation. Q9H2X9. KCC2 cells, thallium flux FluoZin-2 fluorescence. B-score of Tl+ flux slope (higher = more flux/activation; lower = inhibition) at 10 µM. hit rate 2.2% among 190,000;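 active = thallium flux slope and its plate-corrected score both differing from the plate sample mean at a set confidence after two filtering rounds, in either direction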;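 note: slope of fluorescence scaled to starting intensity during 10 to 20 s after thallium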
KCNK9 inh – human KCNK9 channel inhibition. B-score at 10 µM. Q9NPC2. HEK293 KCNK9, FluxOR thallium flux fluorescence; hits give low values. AID 488922. hit rate 1.2% among 310,000;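 active = ratio B-score over 3 SD below the library mean, with starting fluorescence within 5 SD of its mean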;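 note: negative B-score means less thallium flux so channel inhibition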
Target sequence (Q9NPC2 whole entry, looked up): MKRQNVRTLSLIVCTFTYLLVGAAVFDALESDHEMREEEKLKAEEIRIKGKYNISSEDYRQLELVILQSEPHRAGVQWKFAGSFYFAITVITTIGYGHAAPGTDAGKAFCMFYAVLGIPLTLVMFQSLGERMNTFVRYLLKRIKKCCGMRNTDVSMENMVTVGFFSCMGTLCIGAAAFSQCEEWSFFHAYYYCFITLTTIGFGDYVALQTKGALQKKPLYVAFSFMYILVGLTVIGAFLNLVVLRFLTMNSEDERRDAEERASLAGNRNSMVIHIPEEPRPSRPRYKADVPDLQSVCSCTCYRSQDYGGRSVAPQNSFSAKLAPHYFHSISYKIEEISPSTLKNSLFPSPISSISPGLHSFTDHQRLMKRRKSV
hERG rescue – compounds protecting human hERG from proarrhythmic drug block; Q12809; CHO-hERG, FluxOR thallium flux, dofetilide IC70 present; activation (rescue from dofetilide block), less the hit threshold, % at 10 µM; hit rate 0.51% among 310,000;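 active = activation above the mean of controls blocked by dofetilide plus 5 SD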;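 note: thallium influx through hERG after potassium depolarization seen as dye fluorescence rise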
KCNQ1 act – potentiates or activates the human KCNQ1 potassium channel. P51787. CHO-K1 KCNQ1, thallium flux FluxOR fluorescence; hits give high values. B-score at 10 µM. hit rate 0.35% among 310,000;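 active = fluorescence ratio B-score, a plate-corrected score, at least three library SD, with initial intensity B-score within 5 SD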
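Test system: CHO-K1 cells stably expressing KCNQ1 / Medium: assay buffer / Also added: depolarizing K+/Tl+ stimulus, K2SO4 and Tl2SO4 each 12.5 mM in 5x stock / Incubation: 90 min dye loading and 20 min compound exposure, both at room temperature / Signal: thallium influx via FluxOR fluorescence, kinetic imaging / Evaluation: B score of baseline-normalized fluorescence ratio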
KCNK9 block conf – confirmation of human KCNK9 potassium channel inhibitors; shares compounds with KCNK9 inh; HEK293 KCNK9 cells, FluxOR thallium flux fluorescence; inhibition, % at 10 µM; hit rate 43% among 4,900; AID 492992;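 active = thallium signal inhibited by more than 5 SD of the compound-free buffer control wells, on both duplicate plates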
Kir21 sel – selectivity of KCNK9 modulators against mouse Kir2.1; shares compounds with KCNK9 inh; Kir2.1 cells, FluxOR thallium flux fluorescence; inhibition, % at 10 µM; hit rate 4% among 4,900; AID 492993;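 active = thallium signal drop more than 5 SD beyond the mean of the no-compound control wells, seen in both duplicate plates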;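 note: signal is fluorescence rise after thallium addition divided by baseline fluorescence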
KCNK9 uninduced – second check of KCNK9 modulator effects in non-induced HEK293 cells; shares compounds with KCNK9 inh; FluxOR thallium flux; inhibition, % at 10 µM; hit rate 40% among 4,900; AID 492997;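 active = thallium signal drop beyond 5 SD of the untreated control mean, on both duplicate plates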
Each line names hits and unclear results; the compound was inactive in the other large screens (follow-up assays come after a bar, where shown). A selection: hits, their analogues and other compounds. The true share with any hit is near 4.1%.

Fc1ccc(Cn2c(SCc3ccc(F)c(F)c3)nnc2C(F)(F)F)cc1	KCNK9 inh -9 (no result: KCC2 mod) | KCNK9 block conf 29% | Kir21 sel inactive | KCNK9 uninduced 38%
COc1ccccc1C1CCN(Cc2ccc(Cl)c(Cl)c2)CC1	none (no result: KCC2 mod) | KCNK9 block conf inactive | Kir21 sel inactive | KCNK9 uninduced inactive
COc1ccccc1Oc1ccc(N/C=C/C(=O)c2ccc(C)o2)cc1	none | KCNK9 block conf inactive | Kir21 sel inactive | KCNK9 uninduced inactive
Cc1ccc(SCCN2CCN(CC(C)C)CCC2=O)cc1	none | KCNK9 block conf inactive | Kir21 sel inactive | KCNK9 uninduced inactive
C=CCOc1ccc(/C=C2\SC(N3CCCCC3)=NC2=O)cc1	none (no result: KCC2 mod)
CC(=O)N1N=C(c2ccccc2)CC1c1cn(Cc2ccccc2)c2ccccc12 (centres undefined)	KCNK9 inh -8.4 | KCNK9 block conf 38.0% | Kir21 sel inactive | KCNK9 uninduced 34.0%
CCSc1nnc(NC(=O)C2CSC3(C)CCC(=O)N23)s1 (centres undefined)	none (no result: KCNQ1 block, KCC2 mod, KCNK9 inh, hERG rescue, KCNQ1 act)
CSc1ccccc1NC(=O)N1CCCC(C(=O)c2ccc3c(c2)OCO3)C1 (centres undefined)	none | KCNK9 block conf inactive | Kir21 sel inactive | KCNK9 uninduced inactive
COc1ccc(C(=O)/C=C(\C)NCc2ccc3c(c2)OCO3)cc1	none | KCNK9 block conf inactive | Kir21 sel inactive | KCNK9 uninduced inactive
CCCCn1c(SCC(=O)Nc2cc(C)on2)nc2ccsc2c1=O	none
Cc1ccc(S(=O)(=O)N2CCC(C(=O)OCc3c(C)noc3C)CC2)cc1C	none (no result: KCC2 mod)
COC(=O)c1cnn(-c2nc(OC)cc(OC)n2)c1C	none
COCCNC(=S)N1CCN(c2nc(-c3ccccc3)cs2)CC1	none (no result: KCC2 mod)
CC(C)CCC(CCNCc1ccccn1)c1ccc(Cl)cc1 (centres undefined)	none (no result: KCC2 mod)
CCC(=O)Nc1cc(Cl)ccc1C(=O)O	none
CC1=CC(=C2C=CC(=O)C=C2)C=C(C)N1C	none (no result: KCNK3 inh)
CCC(C)n1c(SCc2ccc([N+](=O)[O-])cc2)nc2ccsc2c1=O (centres undefined)	KCNK9 inh -13.1 | KCNK9 block conf 69.0% | Kir21 sel inactive | KCNK9 uninduced 44.0%
Cc1cccc(-c2noc(CN(C(=O)C(c3ccccc3)c3ccccc3)C(C)C)n2)c1	KCNQ1 block 6, KCNK3 inh -12, KCNK9 inh -17 | KCNK9 block conf 54% | Kir21 sel inactive | KCNK9 uninduced inactive
COc1ccccc1C1CCN(Cc2cccc3ccccc23)CC1	none (no result: KCC2 mod) | KCNK9 block conf inactive | Kir21 sel inactive | KCNK9 uninduced 27.0%
COc1ccc(C(=O)COC(=O)[C@@H](NS(=O)(=O)c2ccccc2)C(C)C)cc1	none (no result: KCNQ1 block, KCC2 mod, KCNK9 inh, hERG rescue, KCNQ1 act)
Cc1ccc(C(=O)/C=C/NNC(=O)c2ccccc2O)cc1	none (no result: KCC2 mod)
CCOC(CCn1c(SCc2cccc([N+](=O)[O-])c2)nc2ccccc2c1=O)OCC	KCNK9 inh -14.8 | KCNK9 block conf 67.5% | Kir21 sel inactive | KCNK9 uninduced 45.0%
O=C(/C=C/c1cccc([N+](=O)[O-])c1)OCC1CCCO1 (centres undefined)	none (no result: KCC2 mod)
O=C(CCSc1nnc(-c2ccccc2)o1)N1CCOCC1	none
O=C(NCc1ccco1)c1cccc(NS(=O)(=O)c2cccc(F)c2)c1	none
COc1ccc(CNC(=O)c2cc(S(=O)(=O)N3CCCCC3)ccc2Cl)cc1OC	none (no result: KCNQ1 block, KCC2 mod, KCNK9 inh, hERG rescue, KCNQ1 act)
Cc1ccnc(NC(=S)N2CCN(c3cccc(C(F)(F)F)c3)CC2)c1	none (no result: KCC2 mod) | KCNK9 block conf inactive | Kir21 sel inactive | KCNK9 uninduced inactive
Cc1ccc(-c2cc(-c3n[nH]c(=S)o3)c3ccccc3n2)cc1	KCC2 mod 17, hERG rescue 12, KCNQ1 act 15 | KCNK9 block conf inactive | Kir21 sel inactive | KCNK9 uninduced inactive
CCCn1nc(C(=O)NNC(=O)c2cccc(S(=O)(=O)NC(C)C)c2)c2ccccc2c1=O	none (no result: KCC2 mod)
O=C(c1ccc2nc(N3CCOCC3)sc2c1)N1CCC(Cc2ccccc2)CC1	none | KCNK9 block conf inactive | Kir21 sel inactive | KCNK9 uninduced inactive
c1ccc(OCc2noc(CN3CC[C@@H]4CCCC[C@H]4C3)n2)cc1	none
NNC(=O)C1SCCN1S(=O)(=O)c1ccc(Cl)cc1 (centres undefined)	none (no result: KCC2 mod)
O=C(Nc1ccccc1N1CCCCC1)c1ccco1	none
Cn1ccnc1CN1CCCCC1C(=O)Nc1ccc(Oc2cccnc2)cc1 (centres undefined)	none (no result: KCC2 mod)
CSCc1nnc(NC(=O)c2ccc(S(=O)(=O)N(CC(C)C)CC(C)C)cc2)o1	none (no result: KCNK3 inh)
Cc1ccc(C(=O)NN2C(=O)/C(=C/c3cccn3C)SC2=S)cc1	none
COc1cc(CNCCO)cc(Cl)c1OCc1ccc(Cl)cc1Cl	KCNK9 inh -8.71 | KCNK9 block conf 46.5% | Kir21 sel 61.5% | KCNK9 uninduced inactive
Cc1cc2nc(C(C)(C)C)cc(N)n2n1	none
Cc1sc(NC(=O)CN2CCOCC2)c(C#N)c1C	none
C/C(=N\N1CCN(c2ccc(Cl)cc2)CC1)c1cccc([N+](=O)[O-])c1	KCNK9 inh -11 | KCNK9 block conf 44% | Kir21 sel inactive | KCNK9 uninduced 30%
N/C(CC(=O)Nc1ccc(F)cc1F)=N\OC(=O)c1cccs1	none | KCNK9 block conf inactive | Kir21 sel inactive | KCNK9 uninduced inactive
COc1cc(/C=N/Nc2nc(Nc3ccccc3)nc(-n3nc(C)cc3C)n2)cc(OC)c1OC	KCNQ1 block 8, KCNK9 inh -9.4 | KCNK9 block conf 46% | Kir21 sel inactive | KCNK9 uninduced inactive
CCOC(=O)C1(CCc2ccccc2)CCN(Cc2ccc(C(=O)OC)cc2)CC1	none (no result: KCC2 mod)
CCOC(=O)C1(CCCc2ccccc2)CCN(Cc2nccn2CC)CC1	none | KCNK9 block conf inactive | Kir21 sel inactive | KCNK9 uninduced inactive
COc1cccc(/C=N/NC(=O)c2csc(-n3nc(C)cc3C(F)(F)F)n2)c1	KCNK9 inh -14.8 | KCNK9 block conf inactive | Kir21 sel inactive | KCNK9 uninduced inactive
